Data: ChEMBL document CHEMBL3085676, “Self-assembly to function: design, synthesis, and broad spectrum antimicrobial properties of short hybrid E-vinylogous lipopeptides” (J Med Chem, 2013)
In brackets after ≈: the same amount, converted by molar mass. Activity calls are given as the source filed them. The calls are words filed in the database; no cut-off is given here.

Assays:
Salmonella typhimurium = assay: Antibacterial activity against Salmonella typhimurium NCIM 2501 after 18 to 20 hrs by broth dilution assay; type: functional, Salmonella enterica subsp. enterica serovar Typhimurium; conditions: Salmonella enterica
In short: (§1)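 Two-fold serial dilutions in Mueller-Hinton broth, run in triplicate. Overnight 37 °C cultures diluted to 10⁶ CFU/mL and added 1:1 to the peptide, then incubated at 37 °C for 18-20 h. Growth was read as absorbance at 492 nm against no-peptide controls. MIC taken as the lowest concentration giving complete inhibition or killing. Reproducible across three independent triplicates.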

Candida albicans [1] = assay: Antifungal activity against Candida albicans NCIM 3471 assessed as disruption of cell membrane by atomic force microscopic analysis; type: functional, organism-based
In short: (§2)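 E. coli grown in MHB and C. albicans in potato dextrose broth were pelleted and resuspended in deionized water. Cells incubated with 50 µM peptide at 37 °C for 1 h, dried 30 min at 25 °C on poly-L-lysine glass, and imaged by AFM in intermittent contact mode. Peptide-free cells served as control.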

Pseudomonas aeruginosa = assay: Antibacterial activity against Pseudomonas aeruginosa NCIM 5029 after 18 to 20 hrs by broth dilution assay; type: functional; in short: as §1
Klebsiella pneumoniae = assay: Antibacterial activity against Klebsiella pneumoniae NCIM 2957 after 18 to 20 hrs by broth dilution assay; type: functional; in short: as §1
Nakaseomyces glabratus = assay: Antifungal activity against Candida glabrata NCIM 3237 after 48 to 72 hrs; type: functional
In short: (§3)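 Peptide in water was serially diluted two-fold in potato dextrose broth and mixed 1:1 with yeast suspension at 2×10³ CFU/ml. Incubated at 25 °C for 48-72 h, with growth read as absorbance at 620 nm against a peptide-free culture. MIC was the lowest concentration giving complete growth inhibition. Run in triplicate.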

Saccharomyces cerevisiae = assay: Antifungal activity against Saccharomyces cerevisiae NCIM 3454 after 48 to 72 hrs; type: functional; in short: as §3
Cryptococcus neoformans = assay: Antifungal activity against Cryptococcus neoformans NCIM 3542 after 48 to 72 hrs; type: functional; in short: as §3
Candida albicans [2] = assay: Antifungal activity against Candida albicans NCIM 3471 after 48 to 72 hrs; type: functional; in short: as §3
Escherichia coli [3] = assay: Antibacterial activity against Escherichia coli K-12 NCIM 2563 after 18 to 20 hrs by broth dilution assay; type: functional; in short: as §1
Staphylococcus aureus = assay: Antibacterial activity against Staphylococcus aureus NCIM 5021 after 18 to 20 hrs by broth dilution assay; type: functional; in short: as §1
Escherichia coli [4] = assay: Antibacterial activity against Escherichia coli K-12 NCIM 2563 assessed as disruption of cell membrane at 50 uM after 1 hr by atomic force microscopic analysis; type: functional, organism-based; in short: as §2
Escherichia coli [5] = assay: Antibacterial activity against Escherichia coli NCIM 2065 after 18 to 20 hrs by broth dilution assay; type: functional; in short: as §1
[6] = Hemolytic activity in human RBC after 1 hr; type: ADME, cell-based; conditions: erythrocyte
In short: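 Fresh EDTA-collected human RBCs washed four times in Tris-buffered saline (10 mM Tris, 150 mM NaCl, pH 7.2) and used at 4% v/v, mixed 1:1 with two-fold serially diluted peptide (top 100 µg/ml before mixing). Incubated at 37 °C for 1 h and centrifuged; supernatant hemoglobin read at 540 nm. Buffer and 1% Triton-X served as negative and positive controls. Percent hemolysis = (A−A_N)/(A_P−A_N)×100. Run in duplicate.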

Escherichia coli [7] = assay: Antibacterial activity against Escherichia coli expressing pUC19 plasmid assessed as disruption of cytoplasmic membrane at 20 ug/mL after 1 hr by beta-galactosidase leakage assay; type: functional, organism-based
In short: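 E. coli TOP10 transformed with pUC19 (lacZ) grown in LB with 100 µg/ml ampicillin at 37 °C to A660 0.6, then washed three times. Peptide stock (200 µg/ml) added 1:10 to cells and incubated at 37 °C for 1 h. After centrifugation, supernatant was mixed with 4-methylumbelliferyl substrate and fluorescence followed for 1 h. Initial velocities used; water blank; triplicates.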

Escherichia coli [8] = assay: Antibacterial activity against Escherichia coli K-12 NCIM 2563 at 50 uM after 60 mins by FITC uptake assay; type: functional, organism-based
In short: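 E. coli grown in MHB to OD 0.6, washed, and suspended at 2×10⁷ cfu/ml in 10 mM sodium phosphate pH 7.4. Cells incubated with 50 µM peptide at 37 °C for 60 min, then immobilized on poly-L-lysine slides for 50 min at 30 °C. FITC (10 µg/ml) added, slides washed, and cells examined by fluorescence microscopy. Solvent-treated control.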

**Q.** Which MIC (Salmonella typhimurium) does the source give for `CCCCCCCCCCCC(=O)N[C@H](/C=C/C(=O)N[C@@H](CCCCN)C(=O)N[C@H](/C=C/C(=O)N[C@@H](CCCCN)C(N)=O)Cc1ccccc1)Cc1ccccc1` here?
**A.** 25 µg/mL (≈ 31.2 µM)

**Q.** What about the Activity (Candida albicans [1]) of the same molecule?
**A.** Active

**Q.** And the MIC (Pseudomonas aeruginosa)?
**A.** 25 µg/mL (≈ 31.2 µM)

**Q.** And the MIC (Klebsiella pneumoniae)?
**A.** 25 µg/mL (≈ 31.2 µM)

**Q.** What about the MIC (Nakaseomyces glabratus) of the same molecule?
**A.** 6.25 µg/mL (≈ 7.79 µM)

**Q.** And the MIC (Saccharomyces cerevisiae)?
**A.** 6.25 µg/mL (≈ 7.79 µM)

**Q.** And the MIC (Cryptococcus neoformans)?
**A.** 6.25 µg/mL (≈ 7.79 µM)

**Q.** And the MIC (Candida albicans [2])?
**A.** 3.12 µg/mL (≈ 3.89 µM)

**Q.** And the MIC (Escherichia coli [3])?
**A.** 25 µg/mL (≈ 31.2 µM)

**Q.** What about the MIC (Staphylococcus aureus) of the same molecule?
**A.** 25 µg/mL (≈ 31.2 µM)

**Q.** And the Activity (Escherichia coli [4])?
**A.** Active

**Q.** What about the MIC (Escherichia coli [5]) of the same molecule?
**A.** 25 µg/mL (≈ 31.2 µM)

**Q.** And the HD10 [6]?
**A.** < 1.56 µg/mL

**Q.** Which results are given for `CCCCCCCC(=O)N[C@@H](C)/C=C/C(=O)N[C@@H](CCCNC(=N)N)C(=O)N[C@@H](C)/C=C/C(=O)N[C@@H](CCCNC(=N)N)C(N)=O`?
**A.** MIC (Salmonella typhimurium): > 100 µg/mL; Activity (Candida albicans [1]): Active; MIC (Pseudomonas aeruginosa): > 100 µg/mL; MIC (Klebsiella pneumoniae): > 100 µg/mL; MIC (Nakaseomyces glabratus): > 100 µg/mL; MIC (Saccharomyces cerevisiae): > 100 µg/mL; MIC (Cryptococcus neoformans): > 100 µg/mL; MIC (Candida albicans [2]): > 100 µg/mL; MIC (Escherichia coli [3]): > 100 µg/mL; MIC (Staphylococcus aureus): > 100 µg/mL; Activity (Escherichia coli [4]): Active; MIC (Escherichia coli [5]): > 100 µg/mL; HD10 [6]: 52 µg/mL

**Q.** With `CCCCCCCCCCCC(=O)N[C@H](/C=C/C(=O)N[C@@H](CCCCN)C(=O)N[C@H](/C=C/C(=O)N[C@@H](CCCCN)C(N)=O)Cc1ccc(O)cc1)Cc1ccc(O)cc1` as the molecule, how does the MIC (Salmonella typhimurium) read?
**A.** 3.12 µg/mL (≈ 3.74 µM)

**Q.** And the Activity (Candida albicans [1])?
**A.** Active

**Q.** What about the MIC (Pseudomonas aeruginosa) of the same molecule?
**A.** 3.12 µg/mL (≈ 3.74 µM)

**Q.** What about the MIC (Klebsiella pneumoniae) of the same molecule?
**A.** 3.12 µg/mL (≈ 3.74 µM)

**Q.** And the MIC (Nakaseomyces glabratus)?
**A.** 3.12 µg/mL (≈ 3.74 µM)

**Q.** What about the Activity (Escherichia coli [7]) of the same molecule?
**A.** Active

**Q.** What about the MIC (Saccharomyces cerevisiae) of the same molecule?
**A.** 3.12 µg/mL (≈ 3.74 µM)

**Q.** What about the MIC (Cryptococcus neoformans) of the same molecule?
**A.** 6.25 µg/mL (≈ 7.49 µM)

**Q.** What about the MIC (Candida albicans [2]) of the same molecule?
**A.** 1.56 µg/mL (≈ 1.87 µM)

**Q.** And the MIC (Escherichia coli [3])?
**A.** 6.25 µg/mL (≈ 7.49 µM)

**Q.** What about the MIC (Staphylococcus aureus) of the same molecule?
**A.** 3.12 µg/mL (≈ 3.74 µM)

**Q.** What about the Activity (Escherichia coli [4]) of the same molecule?
**A.** Active

**Q.** What about the MIC (Escherichia coli [5]) of the same molecule?
**A.** 6.25 µg/mL (≈ 7.49 µM)

**Q.** What about the Activity (Escherichia coli [8]) of the same molecule?
**A.** Active

**Q.** And the HD10 [6]?
**A.** 2.5 µg/mL

**Q.** What does the source list for `CCCCCCCCCCCC(=O)N[C@@H](C)/C=C/C(=O)N[C@@H](CCCNC(=N)N)C(=O)N[C@@H](C)/C=C/C(=O)N[C@@H](CCCNC(=N)N)C(N)=O`?
**A.** MIC (Salmonella typhimurium): 3.12 µg/mL (≈ 4.42 µM); Activity (Candida albicans [1]): Active; MIC (Pseudomonas aeruginosa): 3.12 µg/mL (≈ 4.42 µM); MIC (Klebsiella pneumoniae): 6.25 µg/mL (≈ 8.85 µM); MIC (Nakaseomyces glabratus): 6.25 µg/mL (≈ 8.85 µM); MIC (Saccharomyces cerevisiae): 3.12 µg/mL (≈ 4.42 µM); MIC (Cryptococcus neoformans): 12.5 µg/mL (≈ 17.7 µM); MIC (Candida albicans [2]): 3.12 µg/mL (≈ 4.42 µM); MIC (Escherichia coli [3]): 12.5 µg/mL (≈ 17.7 µM); MIC (Staphylococcus aureus): 6.25 µg/mL (≈ 8.85 µM); Activity (Escherichia coli [4]): Active; MIC (Escherichia coli [5]): 12.5 µg/mL (≈ 17.7 µM); HD10 [6]: 22 µg/mL

**Q.** With `CCCCCCCC(=O)N[C@H](/C=C/C(=O)N[C@@H](CCCCN)C(=O)N[C@H](/C=C/C(=O)N[C@@H](CCCCN)C(N)=O)C(C)C)CC(C)C` as the molecule, how does the MIC (Salmonella typhimurium) read?
**A.** 50 µg/mL (≈ 75.3 µM)

**Q.** And the Activity (Candida albicans [1])?
**A.** Active

**Q.** What about the MIC (Pseudomonas aeruginosa) of the same molecule?
**A.** 50 µg/mL (≈ 75.3 µM)

**Q.** And the MIC (Klebsiella pneumoniae)?
**A.** 25 µg/mL (≈ 37.7 µM)

**Q.** What about the MIC (Nakaseomyces glabratus) of the same molecule?
**A.** 50 µg/mL (≈ 75.3 µM)

**Q.** What about the MIC (Saccharomyces cerevisiae) of the same molecule?
**A.** 50 µg/mL (≈ 75.3 µM)

**Q.** And the MIC (Cryptococcus neoformans)?
**A.** 6.25 µg/mL (≈ 9.41 µM)

**Q.** What about the MIC (Candida albicans [2]) of the same molecule?
**A.** 25 µg/mL (≈ 37.7 µM)

**Q.** What about the MIC (Staphylococcus aureus) of the same molecule?
**A.** 50 µg/mL (≈ 75.3 µM)

**Q.** What about the Activity (Escherichia coli [4]) of the same molecule?
**A.** Active

**Q.** What about the MIC (Escherichia coli [5]) of the same molecule?
**A.** 12.5 µg/mL (≈ 18.8 µM)
